Values after ≈ are worked out from the molar mass of the structure shown.
Tests used:
[1] = Aqueous solubility of the compound at pH 7.4; conditions: buffer
[2] = Intrinsic clearance in rat liver microsomes; assay type: ADME, Microsome; conditions: read-out: CLH
[3] = target: 3',5'-cyclic-AMP phosphodiesterase 4A (Homo sapiens, UniProt P27815); assay: Inhibition of human full length PDE4A4 expressed in baculovirus infected sf21 cells
[4] = target: High affinity 3',5'-cyclic-AMP phosphodiesterase 7A (Homo sapiens, UniProt Q13946); assay: Inhibition of human full length PDE7A1 expressed in baculovirus infected sf21 cells
Mustela putorius furo [5] = assay: Toxicity in po dosed ferret assessed as first emetic dose by measuring occurrence of vomiting episode after 6 hrs; assay type: organism-based; conditions: in vivo
Method in brief: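 Ferrets were given oral doses and watched for 6 h after administration for a vomiting episode; the first emetic dose was reported in mg/kg.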

serum albumin = serum albumin (Homo sapiens, UniProt P02768); assay: Binding affinity to human serum albumin; assay type: ADME; conditions: read-out: PB (converted)
Mustela putorius furo [6] = assay: Inhibition of LPS-induced neutrophilia in ferret COPD model BAL-fluid at 0.01 mg/kg, po; assay type: functional
Method in brief: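 Ferrets challenged by LPS inhalation, with compound given orally. Read-out is the change in neutrophil count in bronchoalveolar lavage fluid, expressed as percentage inhibition.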

Mustela putorius furo [7] = assay: Inhibition of LPS-induced neutrophilia in ferret COPD model BAL-fluid at 10 mg/kg, po; assay type: functional

High affinity 3',5'-cyclic-AMP phosphodiesterase 7A, sequence (Q13946 whole entry): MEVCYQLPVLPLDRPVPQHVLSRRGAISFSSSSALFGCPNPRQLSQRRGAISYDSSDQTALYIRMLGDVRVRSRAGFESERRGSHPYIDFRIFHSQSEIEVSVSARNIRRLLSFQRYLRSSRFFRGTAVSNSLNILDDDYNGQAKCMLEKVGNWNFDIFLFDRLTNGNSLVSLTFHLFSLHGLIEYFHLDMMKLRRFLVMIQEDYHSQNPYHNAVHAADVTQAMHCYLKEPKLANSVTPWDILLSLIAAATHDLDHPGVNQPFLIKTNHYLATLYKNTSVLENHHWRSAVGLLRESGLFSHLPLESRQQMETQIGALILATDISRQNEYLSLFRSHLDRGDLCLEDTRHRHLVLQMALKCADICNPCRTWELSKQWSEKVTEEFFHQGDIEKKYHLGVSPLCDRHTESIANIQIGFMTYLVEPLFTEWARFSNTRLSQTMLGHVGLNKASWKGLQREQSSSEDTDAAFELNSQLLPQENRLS
3',5'-cyclic-AMP phosphodiesterase 4A, sequence (P27815 whole entry): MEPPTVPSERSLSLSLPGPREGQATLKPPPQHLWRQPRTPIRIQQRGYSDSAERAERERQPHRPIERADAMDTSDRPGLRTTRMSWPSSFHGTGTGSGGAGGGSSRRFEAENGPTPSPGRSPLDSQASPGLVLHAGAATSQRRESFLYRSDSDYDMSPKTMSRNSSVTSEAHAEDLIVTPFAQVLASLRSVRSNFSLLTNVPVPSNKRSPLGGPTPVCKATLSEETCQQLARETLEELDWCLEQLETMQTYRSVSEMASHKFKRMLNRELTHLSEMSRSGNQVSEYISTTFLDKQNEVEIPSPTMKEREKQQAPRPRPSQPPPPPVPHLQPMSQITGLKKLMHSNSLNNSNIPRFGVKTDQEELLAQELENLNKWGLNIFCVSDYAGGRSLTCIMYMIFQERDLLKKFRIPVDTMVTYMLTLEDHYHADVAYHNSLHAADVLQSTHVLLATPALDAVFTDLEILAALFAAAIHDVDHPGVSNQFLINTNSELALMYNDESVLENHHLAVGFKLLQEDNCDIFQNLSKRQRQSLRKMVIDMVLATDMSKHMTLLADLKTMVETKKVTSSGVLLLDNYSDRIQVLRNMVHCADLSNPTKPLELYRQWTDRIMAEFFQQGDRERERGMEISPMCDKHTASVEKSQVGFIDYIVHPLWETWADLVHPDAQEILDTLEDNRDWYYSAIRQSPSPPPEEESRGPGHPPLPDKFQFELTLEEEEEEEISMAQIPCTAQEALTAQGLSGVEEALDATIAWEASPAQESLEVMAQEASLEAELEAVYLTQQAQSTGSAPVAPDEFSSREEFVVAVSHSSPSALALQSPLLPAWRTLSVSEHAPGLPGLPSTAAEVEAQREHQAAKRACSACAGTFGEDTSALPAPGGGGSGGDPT
serum albumin, sequence (P02768 whole entry): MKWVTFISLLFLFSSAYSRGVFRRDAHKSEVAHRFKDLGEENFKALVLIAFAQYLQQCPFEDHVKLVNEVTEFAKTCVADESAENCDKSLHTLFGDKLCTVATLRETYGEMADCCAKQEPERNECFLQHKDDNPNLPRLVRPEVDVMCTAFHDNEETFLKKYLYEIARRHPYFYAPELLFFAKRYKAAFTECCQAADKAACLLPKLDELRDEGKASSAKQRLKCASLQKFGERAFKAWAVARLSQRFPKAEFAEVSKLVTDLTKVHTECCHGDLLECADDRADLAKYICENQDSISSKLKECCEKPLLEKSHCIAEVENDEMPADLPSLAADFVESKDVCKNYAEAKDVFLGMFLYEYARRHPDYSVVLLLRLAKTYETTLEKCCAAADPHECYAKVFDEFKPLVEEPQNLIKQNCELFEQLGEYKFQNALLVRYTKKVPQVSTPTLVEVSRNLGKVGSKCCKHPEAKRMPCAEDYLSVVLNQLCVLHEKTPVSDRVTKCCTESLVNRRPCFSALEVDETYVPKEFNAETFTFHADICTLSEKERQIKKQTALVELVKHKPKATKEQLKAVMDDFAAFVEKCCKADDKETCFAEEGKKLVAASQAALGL

| SMILES | CLint scaled [2] [mL/min/kg] | IC50 [3] [nM] | further results |
| --- | --- | --- | --- |
| CCCC(C#N)(CC)Nc1nc(NC)nc(-n2cncn2)n1 (racemic) | 29 | 1.1 | solubility [1]: 76 µg/mL (≈ 252 µM) |
| CNc1nc(NC(C#N)(C2CC2)C2CC2)nc(-n2cncn2)n1 | 3.7 | 0.89 | solubility [1]: 22 µg/mL (≈ 70.7 µM) |
| CNc1nc(N)nc(NC2(C#N)CCCCC2)n1 |  | > 1000 |  |
| CNc1nc(Cl)nc(NC2(C#N)CCCCC2)n1 | 867 | 40 | IC50 [4]: 1070 nM |
| CNc1nc(NC2CCCC2)nc(NC2(C#N)CCCCC2)n1 |  | 59 | IC50 [4]: > 5000 nM |
| CNc1nc(Cl)nc(NC2(C#N)CCCC2)n1 |  | 54 |  |
| CNc1nc(Cl)nc(NC(C)(C)C)n1 |  | 245 |  |
| CNc1nc(NC2(C#N)CCCCC2C)nc(-n2cncn2)n1 (mixture of isomers) | 86 | 0.15 | solubility [1]: 25 µg/mL |
| N#CC1(Nc2nc(Cl)nc(NC3CC3)n2)CCCCC1 |  | 126 |  |
| N#CC1(Nc2nc(N)nc(Cl)n2)CCCCC1 |  | 1040 |  |
| CNc1nc(NC2(C#N)CCCC(C)C2)nc(-n2cncn2)n1 (mixture of isomers) | 96 | 0.2 |  |
| CNc1nc(NC2(C#N)CCCCC2)nc(SC)n1 | 579 | 4.4 | IC50 [4]: 46 nM |
| O=C(Nc1c(Cl)cncc1Cl)c1ccc(OC(F)F)c(OCC2CC2)c1 [ROFLUMILAST] |  |  | Activity (Mustela putorius furo [5]): 1 mg/kg; fraction unbound (serum albumin): 0.03; inhibition in vivo at 0.01 mg/kg (Mustela putorius furo [6]): 65%; solubility [1]: 1.3 µg/mL (≈ 3.22 µM) |
| CNc1nc(Cl)nc(NC(C)(C)C#N)n1 |  | 160 |  |
| C#CC(CC)(CC)Nc1nc(NC)nc(-n2cncn2)n1 | 22 | 2.7 |  |
| CNc1nc(NC)nc(NC2(C#N)CCCCC2)n1 | 210 | 153 | IC50 [4]: > 1000 nM |
| CCNc1nc(Cl)nc(NC2(C#N)CCCCC2)n1 |  | 232 |  |
| CNc1nc(NC2(C#N)CCCC2)nc(-n2cncn2)n1 | 43 | 1.4 | solubility [1]: 165 µg/mL (≈ 578 µM) |
| CCC(C#N)(CC)Nc1nc(Cl)nc(NC)n1 |  | 87 |  |
| CNc1nc(Cl)nc(NC2(C#N)CCCCCC2)n1 |  | 44 |  |
| CNc1nc(NC2(C#N)CCCCC2)nc(-n2cnc(C)n2)n1 | > 276 | 1 | IC50 [4]: > 5000 nM |
| COc1ccc([C@]2(C#N)CC[C@@H](C(=O)O)CC2)cc1OC1CCCC1 [CILOMILAST] |  |  | Activity (Mustela putorius furo [5]): 1 mg/kg; fraction unbound (serum albumin): 0.09; inhibition in vivo at 10 mg/kg (Mustela putorius furo [7]): 35%; solubility [1]: 17 µg/mL (≈ 49.5 µM) |
| CCCC(C#N)(CCC)Nc1nc(NC)nc(-n2cncn2)n1 | 32 | 6.5 |  |
